Activity calls are given as the source filed them. The calls are words filed in the database; no cut-off is given here.
Experiments:
[1] = test system: MDA-MB-231; assay: Cytotoxicity against human MDA-MB-231 cells after 72 hrs by CellTitre-Blue assay; type: functional, cell-based; settings: MDA-MB-231, 72 h
How it was run: (§1)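 MDA-MB-231 cells in 96-well plates were exposed to serial dilutions (0.1–1000 nM) for 72 h. CellTiterBlue reagent was added for 2 h at 37 °C and fluorescence was read. Viability is expressed as % of mock-treated control, from which IC50 was taken. Three independent experiments, quadruplicate.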

[2] = target: T1, Tubulin (Homo sapiens) (UniProt P68371+Q9H4B7+P0DPH7+P68366+Q13509+Q71U36+P04350+Q3ZCM7+P07437+P68363+Q9BQE3+Q6PEY2+Q13885+Q9BVA1+Q9BUF5); assay: Inhibition of tubulin polymerization in human MDA-MB-231 cells assessed as disruption of tubulin cytoskeleton at 10 nM after 24 hrs by Hoechst 33342 staining-based immunohistochemistry; type: cell-based
How it was run: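 MDA-MB-231 cells treated 24 h at 1, 10, 100 or 1000 nM, or DMSO 0.1%. Extracted 2 min in PIPES pH 6.8/MgCl2/EGTA/0.5% Triton buffer, fixed with 0.5% glutaraldehyde, reduced with NaBH4, blocked with 0.2% BSA. Anti-α-tubulin 1 h, then AlexaFluor 488 secondary plus Hoechst 33342 for 45 min. Imaged by laser scanning microscopy.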

[3] = test system: MDA-MB-231; assay: Antimigratory activity against human MDA-MB-231 cells at 1 uM after 18 hrs by wound healing assay; type: functional, cell-based
How it was run: (§2)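 MDA-MB-231 grown to 100% confluence in 96-well plates (2 × 10^5 per well). A ~1 mm scratch was made, detached cells were washed off and compound or DMSO was added for 16–18 h. Cells were fixed in 4% formaldehyde, stained with crystal violet and imaged. Covered area was corrected by an unscratched-and-fixed 0% control and expressed relative to DMSO (100%). Three independent experiments, quintuplicate.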

[4] = target: T1, Tubulin (Homo sapiens); assay: Inhibition of tubulin polymerization in human T24 cells at 10 nM after 24 hrs by Hoechst 33342 staining-based immunohistochemistry; type: cell-based; settings: T-24
[5] = test system: MDA-MB-231; assay: Cell cycle arrest in human MDA-MB-231 cells assessed as reduction in G1 phase at 100 nM after 48 hrs by propidium iodide staining-based flow cytometry; type: functional
[6] = test system: MDA-MB-231; assay: Cytotoxicity against human MDA-MB-231 cells at 1 to 1000 nM after 72 hrs by CellTitre-Blue assay; type: functional, cell-based; how it was run: as §1
[7] = test system: CCRF-CEM VCR/R; assay: (§3) Induction of apoptosis in human CCRF-CEM VCR/R cells at 1 uM after 72 hrs by CellTitre-Blue assay relative to control; type: functional
How it was run: (§4)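 CCRF-CEM-VCR-R cells treated 72 h at 2.5, 1, 0.1 or 0.01 μM; vincristine reference at 2.5 μM. Viability read by CellTiterBlue, reagent added for 2 h at 37 °C, fluorescence measured. Results given as percent of mock-treated control. Three independent experiments in quadruplicate, means ± SEM, t test.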

[8] = test system: CCRF-CEM VCR/R; assay: (§5) Induction of apoptosis in human CCRF-CEM VCR/R cells at 2.5 uM after 72 hrs by CellTitre-Blue assay relative to control; type: functional; how it was run: as §4
[9] = test system: MDA-MB-231; assay: Cell cycle arrest in human MDA-MB-231 cells assessed as accumulation at G2/M phase at 100 nM after 48 hrs by propidium iodide staining-based flow cytometry (reference value: 22%); type: functional
[10] = test system: MDA-MB-231; assay: Antimigratory activity against human MDA-MB-231 cells assessed as reduction in wound closure at 100 nM after 18 hrs by wound healing assay; type: functional; design: scale not given: the % may be the effect or the level left; how it was run: as §2
[11] = Cytotoxicity against human HMEC1 cells after 72 hrs by crystal violet staining assay; type: functional, cell-based; settings: HMEC-1, 72 h
[12] = test system: MDA-MB-231; assay: Cell cycle arrest in human MDA-MB-231 cells assessed as accumulation at G2/M phase at 10 nM after 48 hrs by propidium iodide staining-based flow cytometry; type: functional
[13] = Induction of apoptosis in human CCRF-CEM VCR/R cells at 1 uM after 48 hrs by propidium iodide staining-based flow cytometry; type: functional
How it was run: (§6)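 CCRF-CEM or CCRF-CEM-VCR-R cells were treated for 48 h. Cells were permeabilized in hypotonic propidium iodide solution and analysed by flow cytometry in logarithmic mode. Apoptosis was scored as the sub-G1 (DNA fragmentation) percentage.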

[14] = test system: CCRF-CEM; assay: Induction of apoptosis in human CCRF-CEM cells at 1 to 100 nM after 48 hrs by propidium iodide staining-based flow cytometry; type: functional, cell-based; how it was run: as §6
[15] = Induction of apoptosis in human CCRF-CEM VCR/R cells assessed as cell viability at 2.5 uM after 72 hrs by CellTitre-Blue assay relative to control; type: functional; settings: read-out: Activity
How it was run: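 Vincristine-resistant CCRF-CEM-VCR-R cells in 96-well plates were treated for 72 h at 0.01, 0.1, 1 or 2.5 μM. Viability was read by CellTiterBlue as % of mock-treated control. Three independent experiments, quadruplicate; t test.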

[16] = test system: PBMC; assay: Cytotoxicity against human PBMC at 1 uM after 24 to 72 hrs by MTT assay; type: cell-based
[17] = as §3; type: functional; how it was run: as §4
[18] = test system: MDA-MB-231; assay: Cell cycle arrest in human MDA-MB-231 cells assessed as accumulation at G2/M phase at 10 nM after 48 hrs by propidium iodide staining-based flow cytometry (reference value: 22%); type: functional
[19] = as §5; type: functional; how it was run: as §4
[20] = target: T1, Tubulin (Homo sapiens); assay: Inhibition of tubulin polymerization in human T24 cells at 100 nM after 24 hrs by Hoechst 33342 staining-based immunohistochemistry; type: cell-based; settings: T-24
How it was run: (§7)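 Cells (MDA-MB-231, or T-24 bladder carcinoma) were treated for 24 h at 1–1000 nM, or with DMSO (0.1%). Monomers were extracted for 2 min (80 mM PIPES pH 6.8, 1 mM MgCl2, 5 mM EGTA, 0.5% Triton X-100), then fixed with 0.5% glutaraldehyde and reduced with NaBH4. Staining used BSA blocking, anti-α-tubulin, an AlexaFluor 488 secondary and Hoechst 33342, with confocal imaging.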

[21] = target: T1, Tubulin (Homo sapiens); assay: Inhibition of tubulin polymerization in human MDA-MB-231 cells assessed as disruption of tubulin cytoskeleton at 100 nM after 24 hrs by Hoechst 33342 staining-based immunohistochemistry; type: cell-based; how it was run: as §7

Row | Compound | IC50 [1] | inhibition [2] | Activity [3] | inhibition [4] | Activity [5] | Activity [6] | Activity [8] | Activity [9] | Activity [10] | EC50 [11] | Activity [12] | further results
1 | CC[C@H](C)[C@H](NC(=O)[C@H]1CCCCN1C)C(=O)N(C)[C@H](CCc1nc(C(=O)N[C@H](CCC(=O)O)Cc2ccccc2)cs1)C(C)C | 10.1 nM | Active | Active | Active | Active | Active | Active | 60% | 35% | 4.4 nM | inactive | Activity [7]: Active
2 | CC[C@]1(O)C[C@H]2CN(CCc3c([nH]c4ccccc34)[C@@](C(=O)OC)(c3cc4c(cc3OC)N(C=O)[C@H]3[C@@](O)(C(=O)OC)[C@H](OC(C)=O)[C@]5(CC)C=CCN6CC[C@]43[C@@H]65)C2)C1 [VINCRISTINE] | 1.6 nM |  |  |  |  |  |  |  |  |  |  | Activity [13]: 20%; Activity [14]: Active; viability at 2.5 µM [15]: 80%
3 | CC[C@H](C)[C@H](NC(=O)[C@H]1CCCCN1C)C(=O)N(C)[C@H](CCc1nc(C(=O)N[C@@H](Cc2ccccc2)C[C@H](C)C(=O)O)cs1)C(C)C | 0.6 nM | Active | Active | Active |  | Active |  |  |  |  |  | Activity [16]: Toxic; Activity [17]: 70%; Activity [18]: >30%; Activity [19]: 30%
4 | CC[C@H](C)[C@H](NC(=O)[C@H]1CCCCN1C)C(=O)N(C)[C@H](CCc1cccc(C(=O)N[C@@H](Cc2ccccc2)C[C@H](C)C(=O)O)c1)C(C)C | 100 nM |  | Active |  | Active | Active | Active | 33% | inactive | 13.2 nM | inactive | inhibition [20]: Active; inhibition [21]: Active
